Laboratory results from ChEMBL document CHEMBL1137665, “Antistaphylococcal activity of CG400549, a new experimental FabI inhibitor, compared with that of other agents” (2007).
Values after ≈ are worked out from the molar mass of the structure shown.

What was measured:
Assay type in all cases: functional
[1] = tested on: Staphylococcus aureus; assay: Antimicrobial activity against vancomycin-resistant Staphylococcus aureus 510 Hershey after 14 passages by multi-step resistance selection technique
In short: (§1)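 Multistep selection: 10 S. aureus strains (8 MRSA incl. two VRSA, two VISA; 2 MSSA) serially passaged daily at subinhibitory concentrations of each antimicrobial; MICs of mutants retested and compared with parent; clone identity versus parent confirmed by pulsed-field gel electrophoresis at study end.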

[2] = tested on: Staphylococcus aureus; assay: Antimicrobial activity against panton-valentine leukocidin-positive community-acquired methicillin-resistant Staphylococcus aureus 490 after 17 passages by multi-step resistance selection technique; in short: as §1
[3] = tested on: Staphylococcus aureus; assay: Antimicrobial activity against methicillin-susceptible Staphylococcus aureus 543 after 14 passages by multi-step resistance selection technique
In short: (§2)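 Multistep selection by daily serial passage of each strain in subinhibitory drug concentrations for the stated number of passages. Mutant MIC was then determined. Identity of mutants and parents was confirmed by pulsed-field gel electrophoresis.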

[4] = tested on: Staphylococcus aureus; assay: Antimicrobial activity against methicillin-susceptible Staphylococcus aureus 543 after 17 passages by multi-step resistance selection technique; in short: as §2

Row | SMILES | MIC [1] [µg/mL] | MIC [2] [µg/mL] | MIC [3] [µg/mL] | MIC [4] [µg/mL]
1 | Cc1c(N)cccc1Cn1ccc(OCCc2cccs2)cc1=O [CG-400549] | 4 (≈ 11.7 µM) | 8 (≈ 23.5 µM) | 8 (≈ 23.5 µM) | 
2 | CCCCCCCCCC(=O)N[C@@H](Cc1c[nH]c2ccccc12)C(=O)N[C@H](CC(N)=O)C(=O)N[C@@H](CC(=O)O)C(=O)N[C@@H]1C(=O)NCC(=O)N[C@@H](CCCN)C(=O)N[C@@H](CC(=O)O)C(=O)N[C@H](C)C(=O)N[C@@H](CC(=O)O)C(=O)NCC(=O)N[C@H](CO)C(=O)N[C@@H]([C@H](C)CC(=O)O)C(=O)N[C@@H](CC(=O)c2ccccc2N)C(=O)O[C@@H]1C |  |  |  | 8 (≈ 4.94 µM)
